Results on 4 compounds are retold here after publication PMC4314522 (Molecular Metabolism, 2014).

The target in data set [1] is T1, human GPR40 (Homo sapiens, UniProt O14842). Kind of data set: IP turnover assay in transiently transfected COS-7 cells. Type of data set: cell-based. The following applies: for Emax: COS-7, read-out: IP3 (in vitro) Emax.
In data set [2] the target is T1, human GPR40. Description: cAMP accumulation assay in transiently transfected COS-7 cells. The format is cell-based. Conditions: for Stimulation of cAMP accumulation (in words): COS-7 transfected with GPR40. For orientation: cAMP levels reflect the balance of adenylyl cyclase and phosphodiesterase activity.
Data set [3] concerns mouse colonic crypt cultures (WT). Kind of data set: Total GLP-1 release from primary colonic crypt cultures, WT mice. Conditions: 1 μM ligand, 2 h, relative to basal (vehicle). The format is cell-based. Put shortly: (§1)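 Colonic crypts from male C57BL/6 littermates were collagenase-digested and seeded on Matrigel. […] Next day, cells were exposed to ligands for 2 h at 37 °C, in triplicate, in standard solution with 0.1% fatty-acid-free BSA and 10 mM glucose. Synthetic ligands were in DMSO; ALA was BSA-complexed at 6:1 molar. Total GLP-1 was measured by electrochemiluminescent immunoassay, expressed as fold over vehicle basal.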

The target of data set [4] is T1, human GPR40. The format is binding.
Data set [5] concerns the target T1, human GPR40. Type of data set: binding. The source holds these as a separate data set.
Data set [6] concerns mouse colonic crypt cultures GPR40 (−/−). Kind of data set: Total GLP-1 release from primary colonic crypt cultures, Gpr40 KO mice. Conditions: 1 μM ligand, 2 h, relative to basal (vehicle). The format is cell-based. Put shortly: as §1
Data set [7] deals with plasma GLP-1. Description: Plasma total GLP-1 after oral gavage in fasted mice. Conditions: 30 mg/kg oral, 30 min, overnight fasted mice; vehicle about 5 pmol/L. The format is in vivo, mouse.
Data set [8] concerns plasma GIP. Kind of data set: Plasma GIP after oral gavage in fasted mice. Conditions: 30 mg/kg oral, 30 min, overnight fasted mice. Type of data set: in vivo, mouse.
Data set [9] in a line: PK experiments. Conditions: mouse, in vivo, po, 30 mg/kg.
The conditions of data set [10]: phase-II studies, cited from earlier work.

Where two headings read alike, the source gives them in different places.

T1 sequence (O14842 whole entry): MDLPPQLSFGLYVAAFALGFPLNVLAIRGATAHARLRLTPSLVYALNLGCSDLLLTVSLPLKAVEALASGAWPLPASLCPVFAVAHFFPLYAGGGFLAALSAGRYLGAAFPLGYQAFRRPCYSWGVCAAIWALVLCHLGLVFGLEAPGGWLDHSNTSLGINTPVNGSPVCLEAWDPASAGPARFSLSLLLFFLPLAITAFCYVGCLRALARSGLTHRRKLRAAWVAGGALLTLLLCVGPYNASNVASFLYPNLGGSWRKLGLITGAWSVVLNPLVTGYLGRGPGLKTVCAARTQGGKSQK

A word on the EC50: it is the concentration that produces a half-maximal response. A high value points to lower potency in that assay. As a reminder, the Emax is the size of the effect at its maximum, as opposed to the concentration needed. Take `CC/C=C\C/C=C\C/C=C\C/C=C\C/C=C\C/C=C\CCC(=O)O` [DHA, docosahexaenoic acid]: in data set [1], the EC50 came to 12 µM and the maximum response (Emax) amounted to 56 ± 6%. In [2], the EC50 was above 1000 µM and the “Stimulation of cAMP accumulation (in words)” value (“Stimulation” below) is listed as “not able to stimulate cAMP accumulation meaningfully”.

Consider `CC(C)c1noc(C2CCN(c3ncnc(Nc4ccc(S(C)(=O)=O)cc4F)c3[N+](=O)[O-])CC2)n1` [AR231453], for which the “tGLP-1 (ex vivo) release, WT” value in [3] was 4.7 ± 0.3 fold change.

One may read the IC50 as the concentration at which inhibition is half-maximal. A high value points to a need for much substance. In general, Cmax refers to the peak of the concentration-time curve. For `COc1ccc(F)c(-c2ccc(COc3cccc([C@@H](CC(=O)O)C4CC4)c3)cc2C2=CCCC2(C)C)c1` [AM-1638], in [4], the “Binding (in vitro) [3H]L358: positive or negative competitive binding” value was “(neg)” and the 50% inhibitory concentration (IC50) turned out to be 0.026 µM. Besides, in data set [5], the “Binding (in vitro) [3H]AM-1638: positive or negative competitive binding” value is “(pos)” and the IC50 stood at 0.029 µM. In addition, in data set [1], the EC50 was 0.0251 µM and the maximal effect (Emax) is 170 ± 14%. In [2], the “Stimulation” value is on record as “stimulated cAMP accumulation robustly”. Moreover, the “cAMP potency, fold lower than the potency for IP-accumulation” value in data set [2] (cAMP EC50 versus IP EC50) is on record as 7 fold. The “tGLP-1 (ex vivo) release, WT” value in [3] is on record as 3.0 ± 0.54 fold change. Further, the “tGLP-1 (ex vivo) release, GPR40 (−/−)” value in [6] is reported as 1.1 ± 0.07 fold change. The “Plasma GLP-1, median of all experiments” value in data set [7] is on record as 29 pmol/L. The “Plasma GIP, median of all experiments” value in data set [8] (vehicle 53 pmol/L) is on record as 383 pmol/L. The peak level in data set [9] (Cmax) was 11 µM.

On to `Cc1cc(OCCCS(C)(=O)=O)cc(C)c1-c1cccc(COc2ccc3c(c2)OC[C@H]3CC(=O)O)c1` [TAK-875, fasiglifam], for which the “Binding (in vitro) [3H]L358: positive or negative competitive binding” value in [4] is “(pos)”. The “Binding (in vitro) [3H]AM-1638: positive or negative competitive binding” value in [5] is reported as “(neg)”. The maximal response (Emax) in [1] worked out at 98 ± 4%. Further, the “Stimulation” value in [2] is “no or very limited stimulation of cAMP production”. Further, the “tGLP-1 (ex vivo) release, WT” value in [3] was 1.5 ± 0.08 fold change. The “tGLP-1 (ex vivo) release, GPR40 (−/−)” value in data set [6] stood at 1.1 ± 0.12 fold change. Moreover, the “Plasma GLP-1, median of all experiments” value in data set [7] was 10.8 pmol/L. The “Significance of plasma GIP increase (in words)” value in [8] is reported as “only increased plasma GIP significantly in one of the three experiments”. This compound had a peak concentration (Cmax) in [9] of 2 µM. For the same compound, the “Effect on HbA1c” value in data set [10] (without signs of hypoglycemia) is “decreased HbA1c as efficiently as sulfonylurea”. Besides, the “Effect on plasma GLP-1” value in data set [10] is “no effect”.
